We go through 56 compounds from ChEMBL document CHEMBL3112564, “Identification of clinically viable quinolinol inhibitors of botulinum neurotoxin A light chain” (J Med Chem, 2014).

For orientation: IC50 means the concentration needed to halve the response being measured. A high value points to lower potency. A word on the thermodynamic solubility: it is the concentration in solution at equilibrium with solid.

The target of series [1] is Botulinum neurotoxin type A (Clostridium botulinum, UniProt P0DPI0).
Sequence of Botulinum neurotoxin type A (P0DPI0 2-448 limits assumed): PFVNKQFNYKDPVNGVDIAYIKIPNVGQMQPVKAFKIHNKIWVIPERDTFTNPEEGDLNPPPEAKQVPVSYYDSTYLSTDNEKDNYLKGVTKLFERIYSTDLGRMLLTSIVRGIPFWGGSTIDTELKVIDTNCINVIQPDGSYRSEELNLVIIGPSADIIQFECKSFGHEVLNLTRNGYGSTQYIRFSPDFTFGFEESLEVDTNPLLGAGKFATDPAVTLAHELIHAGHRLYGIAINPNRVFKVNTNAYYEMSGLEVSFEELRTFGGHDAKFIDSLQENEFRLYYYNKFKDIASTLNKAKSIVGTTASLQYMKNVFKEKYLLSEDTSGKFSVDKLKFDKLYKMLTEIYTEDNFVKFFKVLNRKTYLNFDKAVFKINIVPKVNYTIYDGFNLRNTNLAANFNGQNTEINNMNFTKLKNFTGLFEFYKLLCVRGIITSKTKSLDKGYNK
Series [2] has as its system Plasma. As to the kind of experiment: Metabolic stability in Sprague-Dawley rat plasma assessed as compound remaining at 1 uM measured at 3 hrs by LC-MS/MS analysis. Format: ADME, cell-free. The essentials:
(§1)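 Compound at 1.0 μM was incubated in plasma at 37 °C and sampled at 0, 1, 3, 5 and 24 h. Proteins were precipitated with cold acetonitrile containing internal standard, and samples were analysed by LC–MS/MS for percent remaining. Half-life came from regression analysis.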

Series [3] relates to Liver microsome. The series can be described thus: Drug metabolism in human liver microsomes assessed as metabolic rate at 1 uM by reversed phase LC/MS analysis. The format is ADME. The essentials: (§2)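 Liver microsomes were from humans (pooled from 10 male donors) or male Sprague–Dawley rats aged 8–10 weeks. Incubations used 0.125 mg/mL total protein and 1.0 μM drug at 37 °C, sampled at 0, 5, 15, 30 and 60 min. Parent-to-product transitions were read by reversed-phase LC with triple quadrupole MS, and % remaining was taken relative to time zero. t1/2 = −ln(2)/k, with k from log–linear regression.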
In general terms: Microsomes from liver hold many membrane-bound enzymes, among them those of drug oxidation.

The test system of series [4] is Liver microsome. The series can be described thus: Half life in human liver microsomes at 1 uM by reversed phase LC/MS analysis. The format is ADME. The essentials:
as §2

For series [5], the system named is Plasma. As to the kind of experiment: Metabolic stability in human plasma assessed as compound remaining at 1 uM measured at 3 hrs by LC-MS/MS analysis. The format is ADME, cell-free. The essentials: as §1
Series [6] relates to Plasma. As to the kind of experiment: Half life in human plasma at 1 uM by LC-MS/MS analysis. The format is ADME, cell-free. The essentials: as §1
The test system of series [7] is Liver microsome. As to the kind of experiment: Half life in Sprague-Dawley rat liver microsomes at 1 uM by reversed phase LC/MS analysis. Format: ADME. The gist of the method:
as §2

Series [8] in a line: Aqueous solubility of the compound at pH 1 after 24 hrs by shake flask method. Format: physicochemical. The gist of the method:
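Miniaturized shake-flask method: analyte at 1.0 mM in aqueous solution at pH 1.0 or 6.8, shaken gently (600 rpm) in a syringeless filter at room temperature for 24 h. Filtrate was collected after a further 30 min, diluted in 50:50 MeCN/water with 0.1% formic acid, and analysed by LC–MS/MS. Calibration range was 0.05–12.5 μM at pH 6.8 and 5.0–25000 μM at pH 1.0.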

Series [9] concerns Liver microsome. The series can be described thus: Drug metabolism in Sprague-Dawley rat liver microsomes assessed as metabolic rate at 1 uM by reversed phase LC/MS analysis. Format: ADME. The gist of the method:
as §2

In series [10] the test system is Plasma. The series can be described thus: Half life in Sprague-Dawley rat plasma at 1 uM by LC-MS/MS analysis. Format: ADME, cell-free. The gist of the method:
as §1

Each structure is given as a SMILES string. Values after ≈ are worked out from the molar mass of the structure shown.

As for `COc1ccc(C(Nc2ccccn2)c2ccc3ccc(C)nc3c2O)cc1OC` (stereo not drawn), the IC50 in series [1] was 3 µM.
The same measure, in the same setting: the result for `COc1ccc(C)cc1NC(c1ccccn1)c1ccc2cccnc2c1O` (stereo not drawn) reads 5.1 µM.
The same measure, in the same setting: under `CC(=O)NC(c1ccc(C)cc1)c1ccc2cccnc2c1O` (stereo not drawn) stands more than 100 µM.
Consider `COc1cccc(C(Nc2cc(C)ccn2)c2ccc3ccc(C)nc3c2O)c1` (stereo not drawn), for which the IC50 in series [1] is 2 µM.
Still for that read-out and setting: the result for `Oc1cccc2cccnc12` [OXYQUINOLINE] reads more than 30 µM; that for `Cc1ccnc(NC(c2ccccc2[N+](=O)[O-])c2ccc3ccc(C)nc3c2O)c1` (stereo not drawn), 0.9 µM; that for `Cc1ccccc1C(Nc1ccccn1)c1ccc2cccnc2c1O` (stereo not drawn), 3.6 µM.
Still for that read-out and setting: under `Cc1ccc2c(Cl)cc(I)c(O)c2n1` stands 14.1 µM; under `Oc1c(C(Nc2ccccc2Cl)c2cccnc2)ccc2cccnc12` (stereo not drawn), 1.9 µM; under `Cc1ccc2cccc(O)c2n1` [8-HYDROXY QUINALDINE], more than 30 µM.
Still for that read-out and setting: under `COC(=O)c1cccc(NC(c2ccccn2)c2ccc3cccnc3c2O)c1` (stereo not drawn) stands 7.8 µM; under `Cc1cc(Cl)ccc1NC(c1cccnc1)c1ccc2cccnc2c1O` (stereo not drawn), 2.3 µM.
On to `COc1ccc(C(Nc2ccccn2)c2ccc3cccnc3c2O)cc1` (stereo not drawn), for which the values for the Stability in [2] and in series [5] were 42.2% and 53.4%, respectively. The compound also yielded a 50% inhibitory concentration (IC50) in series [1] of 5.6 µM. Moreover, the Drug metabolism was 0.242 µM/min/mg in series [3] and 0.487 µM/min/mg in series [9]. The t1/2 came out at 0.378 h in series [4], 6.1 h in series [6], 0.188 h in [7] and 5 h in series [10]. Also, the thermodynamic solubility at 24 h in [8] was 102 µM (≈ 36.5 µg/mL).
`Oc1c(C(Nc2ccccn2)c2ccc(F)cc2)ccc2cccnc12` (stereo not drawn) registered an IC50 in series [1] of 7.1 µM.
`COC(=O)c1cccc(NC(c2cccnc2)c2ccc3cccnc3c2O)c1` (stereo not drawn): the IC50 in [1] was determined as 4.2 µM.
Still for that read-out and setting: under `Cc1cccc(NC(c2ccc(C)s2)c2ccc3ccc(C)nc3c2O)n1` (stereo not drawn) stands more than 100 µM; under `Cc1ccnc(NC(c2ccccn2)c2ccc3cccnc3c2O)c1` (stereo not drawn), 13.4 µM.
Still for that read-out and setting: the result for `CCCOC(=O)c1ccc(NC(c2cccnc2)c2ccc3cccnc3c2O)cc1` (stereo not drawn) reads 3 µM.
Still for that read-out and setting: the result for `CCCC(=O)NC(c1ccccc1Cl)c1ccc2cccnc2c1O` (stereo not drawn) reads more than 100 µM.
Turning to `Cc1ccc2ccc(C(Nc3ccccn3)c3cccc(OCc4ccccc4)c3)c(O)c2n1` (stereo not drawn), in series [1], the half-inhibitory concentration (IC50) came to 1.4 µM.
The same measure, in the same setting: under `Cc1ccc(C(Nc2ccccn2)c2ccc3cccnc3c2O)cc1` (stereo not drawn) stands 2.5 µM.
In turn, `Cc1cccc(NC(c2ccccc2[N+](=O)[O-])c2ccc3ccc(C)nc3c2O)n1` (stereo not drawn) came in with an IC50 in series [1] of 10.7 µM.
Still for that read-out and setting: under `Cc1ccc2ccc(C(Nc3ccccn3)c3ccc(F)cc3)c(O)c2n1` (stereo not drawn) stands 2.8 µM; under `CCC(=O)NC(c1ccc(OC)c(OC)c1)c1ccc2cccnc2c1O` (stereo not drawn), more than 100 µM.
On the same count and under the same terms, under `Cc1ccnc(NC(c2ccccn2)c2ccc3ccc(C)nc3c2O)c1` (stereo not drawn) stands 2.1 µM; under `O=C(NC(c1ccccc1Cl)c1ccc2cccnc2c1O)c1ccccc1` (stereo not drawn), 0.8 µM.
In [1], `Cc1cccc(NC(c2ccccn2)c2ccc3cccnc3c2O)c1` (stereo not drawn) came in with a 50% inhibitory concentration (IC50) of 16.7 µM.
Take `COc1ccc(C(Nc2ccccn2)c2ccc3ccc(C)nc3c2O)cc1` (stereo not drawn): the Stability is 86.6% in series [2] and 66.2% in series [5]. The compound further returned an IC50 in series [1] of 1.9 µM. Moreover, the values for the Drug metabolism in series [3] and in series [9] were 0.324 µM/min/mg and 0.627 µM/min/mg, respectively. Besides, the t1/2 in series [4] is 0.283 h; in [6], 10.7 h; in series [7], 0.147 h; in [10], 5 h. The thermodynamic solubility at 24 h in [8] was 76.7 µM (≈ 28.5 µg/mL).
`COc1ccc(C)cc1NC(c1cccnc1)c1ccc2cccnc2c1O` (stereo not drawn) displayed a half-maximal inhibitory concentration (IC50) in [1] of 4.4 µM.
Take `CC(C)Oc1c(C(Nc2ccccn2)c2ccccc2)ccc2cccnc12` (stereo not drawn): the IC50 in [1] is more than 100 µM.
Still for that read-out and setting: the result for `Cc1cc(Cl)ccc1NC(c1ccccn1)c1ccc2cccnc2c1O` (stereo not drawn) reads 5.2 µM; that for `Cc1ccnc(NC(c2ccc(Cl)c(Cl)c2)c2ccc3cccnc3c2O)c1` (stereo not drawn), 1.5 µM; that for `Cc1ccnc(NC(c2cccc([N+](=O)[O-])c2)c2ccc3cccnc3c2O)c1` (stereo not drawn), 4.6 µM.
On the same count and under the same terms, under `COc1cccc(C(Nc2cc(C)ccn2)c2ccc3cccnc3c2O)c1` (stereo not drawn) stands 3.3 µM; under `CN(C)c1ccc(C(NC(=O)Cc2ccccc2)c2ccc3cccnc3c2O)cc1` (stereo not drawn), 7.1 µM.
With `Cc1ccnc(NC(c2ccc([N+](=O)[O-])cc2)c2ccc3cccnc3c2O)c1` (stereo not drawn), the Stability in series [2] is given as 100%; in series [5] it was 90.9%. The compound also came in with an IC50 in series [1] of 4.3 µM. Also, the Drug metabolism came out at 0.215 µM/min/mg in [3] and 0.13 µM/min/mg in series [9]. Also, the t1/2 in series [4] was 0.425 h; in series [6], 24.4 h; in series [7], 0.703 h; in series [10], 51.1 h. Moreover, the thermodynamic solubility at 24 h in [8] turned out to be 1050 µM (≈ 405 µg/mL).
Regarding `Cc1ccnc(NC(c2ccc(Cl)c(Cl)c2)c2ccc3ccc(C)nc3c2O)c1` (stereo not drawn), the IC50 in series [1] stood at 1.2 µM.
`COc1cccc(C(NC(C)=O)c2ccc3cccnc3c2O)c1` (stereo not drawn): in series [1], the 50% inhibitory concentration (IC50) is more than 100 µM.
Consider `Cc1ccnc(NC(c2ccc(N(C)C)cc2)c2ccc3ccc(C)nc3c2O)c1` (stereo not drawn), for which, in series [1], the IC50 is 2.5 µM.
The same measure, in the same setting: under `COc1ccc(C(Nc2ccccn2)c2ccc3cccnc3c2O)cc1OC` (stereo not drawn) stands 6.2 µM.
Still for that read-out and setting: the result for `Cc1ccc(C(Nc2ccccn2)c2ccc3ccc(C)nc3c2O)cc1` (stereo not drawn) reads 2.1 µM.
`CCOC(=O)c1ccc(NC(c2cccnc2)c2ccc3cccnc3c2O)cc1` (stereo not drawn) gave an IC50 in series [1] of 2.9 µM.
Consider `CCOC(=O)c1ccc(NC(c2ccccn2)c2ccc3cccnc3c2O)cc1` (stereo not drawn), for which the IC50 in series [1] was found to be 5.1 µM.
`Cc1ccc2ccc(C(Nc3ccccn3)c3ccc(C)s3)c(O)c2n1` (stereo not drawn) had an IC50 in [1] of 2 µM.
The same measure, in the same setting: the result for `Oc1c(C(Nc2ccccc2Cl)c2ccccn2)ccc2cccnc12` (stereo not drawn) reads 5.6 µM; that for `CC(=O)NC(c1ccc(N(C)C)cc1)c1ccc2cccnc2c1O` (stereo not drawn), more than 100 µM; that for `Cc1cccc(NC(c2cccnc2)c2ccc3cccnc3c2O)c1` (stereo not drawn), 6.7 µM.
Still for that read-out and setting: under `CCC(=O)NC(c1ccc(N(C)C)cc1)c1ccc2cccnc2c1O` (stereo not drawn) stands more than 100 µM; under `Cc1ccnc(NC(c2cccc([N+](=O)[O-])c2)c2ccc3ccc(C)nc3c2O)c1` (stereo not drawn), 1.1 µM.
`Cc1cccc(NC(c2cccc(OCc3ccccc3)c2)c2ccc3ccc(C)nc3c2O)n1` (stereo not drawn) had an IC50 in series [1] of 3.5 µM.
Same read-out and setting: the result for `Cc1ccnc(NC(c2ccc(N(C)C)cc2)c2ccc3cccnc3c2O)c1` (stereo not drawn) reads 3.5 µM.
Same read-out and setting: under `Cc1cccc(NC(c2ccc(N(C)C)cc2)c2ccc3ccc(C)nc3c2O)n1` (stereo not drawn) stands 4.5 µM; under `CC(C)C(=O)NC(c1ccccc1Cl)c1ccc2cccnc2c1O` (stereo not drawn), more than 100 µM; under `Cc1ccc2ccc(C(Nc3ccccn3)c3ccccc3C)c(O)c2n1` (stereo not drawn), 1.6 µM.
Same read-out and setting: the result for `CCCOC(=O)c1ccc(NC(c2ccccn2)c2ccc3cccnc3c2O)cc1` (stereo not drawn) reads 5.6 µM.
`CCC(=O)NC(c1ccccc1Cl)c1ccc2cccnc2c1O` (stereo not drawn) showed an IC50 in [1] of more than 100 µM.
